Data set [1] can be described thus: folding enthalpy; higher = less favourable; fluorescence melt of hairpins on a sequencing array, two-state fit. The following applies: sodium 0.088 M. In outline: (§1)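 Cy3 signals were normalised both to pre-quench Cy3 and to control constructs. They came from library hairpins carrying annealed Cy3 and quencher oligos on a sequenced MiSeq flow cell, imaged in 50 mM Na-HEPES pH 8.0, 25 mM NaCl, in 2.5 °C steps up to 60 °C. Bootstrapped two-state fits gave melting temperature and folding enthalpy, and four replicates were combined by inverse variance. Fitted temperatures were then raised by 9.35 °C to match UV melts.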

Data set [2] can be described thus: melting temperature; fluorescence melt of hairpins on a sequencing array, two-state fit, raised by 9.35 °C to match UV melts. The following applies: sodium 0.088 M. An outline of the steps: as §1

Turning to GAACGCGAAAGCGAATTC ((((((....)))..))), in data set [1], the folding enthalpy was -10.7 kcal/mol. Besides, the Tm in data set [2] is 28.8 °C.
Regarding GAACGCGAAAGCGCGTTC ((((((....)))..))), the folding enthalpy in data set [1] was -25.5 kcal/mol. Besides, the Tm in data set [2] amounted to 63.1 °C.
With GAACGCGAAAGCGGATTC ((((((....)))..))), the folding enthalpy in data set [1] was -15.8 kcal/mol. In addition, the Tm in data set [2] stood at 49.5 °C.
For GAACGCGGAAACGTGTTC ((((.((....)).)))), in that order: -37.7 kcal/mol and 56 °C.
For the sequence GAACGGCGAAAGCCTTTC (((.(((....))).))), the folding enthalpy in data set [1] was -18 kcal/mol. Besides, the Tm in data set [2] was determined as 39.7 °C.
For GAACGGGGAAACCCATTC (((.(((....))).))) the same measures were -19 kcal/mol and 33.2 °C.
For GAACTACGAAAGTAATTC (((.(((....))).))) the same measures were -17.3 kcal/mol and 31.5 °C.
For GAACTAGGAAACTAGCTC ((.((((....)))).)), in that order: -21.3 kcal/mol and 29 °C.
Regarding GAACTAGGAAACTGGTTC ((((.((....)).)))), the folding enthalpy in data set [1] is -29 kcal/mol. Also, the Tm in data set [2] was determined as 43 °C.
For GAACTCCGAAAGGATTTC (((.(((....))).))) the same measures were -23.5 kcal/mol and 35.2 °C.
For GAACTCGGAAACGAGTTC (((((((....))))))), in data set [1], the folding enthalpy is -40.9 kcal/mol. Moreover, in data set [2], the Tm is 67 °C.
For GAACTGACGAAAGTCTTC (((..(((....)))))), the folding enthalpy in data set [1] is -8.83 kcal/mol. Besides, the Tm in data set [2] turned out to be 23.7 °C.
GAAGACCCGAAAGGGTTC (((..(((....)))))): in data set [1], the folding enthalpy is -8.91 kcal/mol. For the same sequence, the Tm in data set [2] worked out at 32.6 °C.
For GAAGACCGAAAGGTTTTC (((.(((....))).))), in that order: -27.4 kcal/mol and 47.9 °C.
For GAAGACGAAAGTCAGTTC ((((((....)))..))), in that order: -15 kcal/mol and 24 °C.
For GAAGACGAAAGTCGGTTC ((((((....)))..))) the same measures were -12.8 kcal/mol and 34.4 °C.
Regarding GAAGACGGAAACATCTTC (((((.(....).))))), the folding enthalpy in data set [1] is -20 kcal/mol. The Tm in data set [2] turned out to be 29.8 °C.
GAAGACGGAAACGTCCTC ((.((((....)))).)): the folding enthalpy in data set [1] was -11.9 kcal/mol. Besides, in data set [2], the Tm was 35.9 °C.
For GAAGACGGAAACGTTTTC (((.(((....))).))), in that order: -32.6 kcal/mol and 41.1 °C.
For GAAGAGCCGAAAGGCTTC (((..(((....)))))) the same measures were -9.43 kcal/mol and 31.6 °C.
Take GAAGAGGGAAACCTCCTC ((.((((....)))).)): the folding enthalpy in data set [1] was -14.9 kcal/mol. The Tm in data set [2] was 26.4 °C.
For GAAGAGGGAAACCTCTCC (.(((((....))))).), in that order: -12.5 kcal/mol and 34.2 °C.
For GAAGAGGGAAACCTCTTC (((((((....))))))), in that order: -33.5 kcal/mol and 55.3 °C.
As for GAAGATCCGAAAGGATTC (((..(((....)))))), in data set [1], the folding enthalpy was -12.6 kcal/mol. Moreover, the Tm in data set [2] worked out at 31.3 °C.
For GAAGCACGAAAGTGGTTC (((.(((....))).))) the same measures were -31.6 kcal/mol and 61.3 °C.
For GAAGCAGGAAACTACTTC ((((.((....)).)))) the same measures were -19 kcal/mol and 31.7 °C.
For GAAGCAGGAAACTGCCTC ((.((((....)))).)), in that order: -13.2 kcal/mol and 34.5 °C.
On to GAAGCCGAAAGGCCGTTC ((((((....)))..))), for which, in data set [1], the folding enthalpy is -6.55 kcal/mol. Also, the Tm in data set [2] is 26.6 °C.
For GAAGCCGAAAGGCTTTC ((((((....))).))) the same measures were -11.1 kcal/mol and 54.2 °C.
For GAAGCGAAAGCTTC (((((....))))), in that order: -25.7 kcal/mol and 68.1 °C.
For GAAGCGCGAAAGCGTTC (((.(((....)))))) the same measures were -10.6 kcal/mol and 41.2 °C.
Regarding GAAGCGGGAAACCGCCTC ((.((((....)))).)), the folding enthalpy in data set [1] is -10.8 kcal/mol. Besides, the Tm in data set [2] stood at 36.7 °C.
For GAAGCGGGAAACCGCTCC (.(((((....))))).) the same measures were -10.3 kcal/mol and 42.5 °C.
For GAAGGAGAAATCCTTC ((((((....)))))), the folding enthalpy in data set [1] was -26.8 kcal/mol. The Tm in data set [2] worked out at 46.3 °C.
For GAAGGCCGAAAGGCATTC (((.(((....))).))) the same measures were -24.2 kcal/mol and 62.6 °C.
As for GAAGGCGGAAACACCTTC (((((.(....).))))), the folding enthalpy in data set [1] was -30.9 kcal/mol. Further, the Tm in data set [2] amounted to 42.7 °C.
For GAAGGCGGAAACGCTTTC (((.(((....))).))), in that order: -24.9 kcal/mol and 48.2 °C.
For GAAGGGCGAAAGCCATTC (((.(((....))).))), in that order: -22.2 kcal/mol and 57.1 °C.
As to GAAGGGCGAAAGCCTTC (((.(((....)))))), the folding enthalpy in data set [1] is -14.3 kcal/mol. Further, the Tm in data set [2] stood at 50.8 °C.
For GAAGGGGAAACCCTTC ((((((....)))))), in that order: -28.6 kcal/mol and 53.8 °C.
For GAAGGTGGAAACACCTCC (.(((((....))))).) the same measures were -12.3 kcal/mol and 40.8 °C.
With GAAGTAGGAAACCACTTC (((((.(....).))))), the folding enthalpy in data set [1] is -24.7 kcal/mol. Also, the Tm in data set [2] was 34.8 °C.
For GAAGTAGGAAACTACTCC (.(((((....))))).) the same measures were -11.4 kcal/mol and 32.5 °C.
As to GAAGTAGGAAACTACTTC (((((((....))))))), the folding enthalpy in data set [1] is -42.6 kcal/mol. Besides, the Tm in data set [2] is 52.5 °C.
For GAAGTCGGAAACGACTTC (((((((....))))))) the same measures were -36.4 kcal/mol and 66 °C.
For GAAGTCGGAAACGGCTTC ((((.((....)).)))) the same measures were -39.7 kcal/mol and 54.5 °C.
For GAAGTGCGAAAGCAGTTC (((.(((....))).))) the same measures were -33.5 kcal/mol and 57.5 °C.
On to GAAGTGCGAAAGCATTTC (((.(((....))).))), for which, in data set [1], the folding enthalpy is -23.5 kcal/mol. In addition, the Tm in data set [2] turned out to be 51 °C.
For GAAGTGGAAACACTTC ((((((....)))))) the same measures were -33.7 kcal/mol and 54 °C.
For GAAGTGGGAAACCACCTC ((.((((....)))).)), in that order: -13.7 kcal/mol and 32.2 °C.
In the case of GAAGTTGAAAAACTTC ((((((....)))))), the folding enthalpy in data set [1] is -28.1 kcal/mol. In addition, the Tm in data set [2] worked out at 48.5 °C.
For GAAGTTGGAAACGATTTC (((.(.(....).).))) the same measures were -20.9 kcal/mol and 36.7 °C.
For GAATAACGAAAGTTCTTC (((.(((....))).))) the same measures were -20.7 kcal/mol and 32.2 °C.
As for GAATAACGAAAGTTGTTC (((.(((....))).))), in data set [1], the folding enthalpy was -31 kcal/mol. Moreover, the Tm in data set [2] stood at 45.5 °C.
For GAATAAGCGAAAGCTTTC (((..(((....)))))), in that order: -9.51 kcal/mol and 25.7 °C.
